Some results are limits rather than exact numbers.

Assay [1] relates to adenovirus type 5. As to the kind of experiment: Adenovirus assay: adenovirus-5 replication in HFF cells, viral DNA by qPCR. It is filed as cell-based. Particulars: read-out: EC50, adenovirus replication; data not shown.
Assay [2] has as its system W12 cells. As to the kind of experiment: Apoptosis assay. The format is cell-based, human. As to conditions: W12, 40 h exposure. In a few lines: (§1)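 Apoptosis read as cytoplasmic histone-associated DNA fragments with a Cell Death Detection ELISA kit. Exposure was 20 h for IM9 and MT4 and 40 h for W12 and U937. A405 was read kinetically at 30 °C, and the rate per hour came from linear regression of the linear portion. A Fas-activating antibody was the positive control.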

Assay [3] has as its system W12-20850 cells. The assay can be described thus: Growth of W12-20850 cells, MTS. It is filed as cell-based, human. As to conditions: read-out: EC50, inhibition of growth of W12 cells; data not shown. The gist of the method: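 For the time course, test compound was added at time zero to cells growing in 96-well plates. Growth was followed as rate of MTS reduction over 3 days from day zero, with untreated controls alongside.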

Assay [4] concerns IM9 cells. As to the kind of experiment: Apoptosis assay. The format is cell-based, human. Particulars: IM9, 20 h exposure. The gist of the method: as §1
For assay [5], the system named is episomal HPV-16 DNA. The assay can be described thus: Hybrid capture assay for HPV16 DNA in W12-20850 cells. As to conditions: read-out: EC50, reduction of HPV DNA; W12 cells; data not shown. It is filed as cell-based. In a few lines: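 W12-20850 cells seeded at 7.5 × 10^3/well onto compound (100 to 0.001 μM), 4 days at 37 °C, 5% CO2. MTS growth read, then same cells lysed in 0.2N NaOH/1% Igepal. Episomal HPV-16 DNA measured by hybrid capture: 90 °C 6.5 min, 42 °C overnight, anti-digoxigenin HRP, chemiluminescence. HPV DNA/MTS ratio expressed as % of untreated control. Fit to modified Hill equation.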

The subject of assay [6] is MT4 cells. As to the kind of experiment: Growth of MT4 cell line. It is filed as cell-based, human. As to conditions: read-out: EC50, growth of MT4 cells; data not shown.
Assay [7] deals with MT4 cells. The assay can be described thus: Apoptosis assay. The format is cell-based, human. As to conditions: MT4, 20 h exposure. The gist of the method: as §1
Assay [8] concerns U937 cells. As to the kind of experiment: Apoptosis assay. The format is cell-based, human. Particulars: U937, 40 h exposure. The gist of the method: as §1
Assay [9] relates to IM9 cells. As to the kind of experiment: Growth of IM9 cell line. It is filed as cell-based, human. Particulars: read-out: EC50, growth of IM9 cells; data not shown.

For `O=C(N[C@H]1CCCc2c1[nH]c1ccc(Cl)cc21)c1ccccn1` [GSK984], the EC50 in assay [1] was > 10 µM; in assay [3] it was 17 ± 3.6 µM; in assay [5] it was 6.9 ± 0.68 µM; in assay [6], 35 µM; in assay [9], 13 µM. Moreover, the Apoptosis entry in assay [2], in [4], in assay [7] and in [8] was “did not induce apoptosis” in each case.

The values are drawn from article PMC7114156 (Antiviral Research, 2009).
